Screens as filed in PubChem.
Shown are actives, neighbours in structure and some others; about 2.7% of the full set was active somewhere.
PLK1 inh = inhibitors of human PLK1 kinase | inhibition, % at 10 µM | 97,000 tested, 0.53% active | recombinant PLK1 kinase, TR-FRET peptide phosphorylation | P53350;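 active = inhibition of 50% or more in the single-concentration screen; inactive = inhibition below 50%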;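 note: 0% = DMSO max control and 100% = H-89 dihydrochloride min control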
HIV Rev-RRE inh = HIV Rev-RRE protein-RNA interaction inhibition; inhibition, % at 8 µM; P05866; 97,000 tested, 0.79% active; Rev peptide-RRE RNA binding, FRET;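 active = inhibition above the screen-wide mean plus 3 SD, cut at about 35% in these data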;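 note: 0% = median DMSO wells and 100% = median Neomycin B control wells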
Target sequence (P05866 whole entry, looked up): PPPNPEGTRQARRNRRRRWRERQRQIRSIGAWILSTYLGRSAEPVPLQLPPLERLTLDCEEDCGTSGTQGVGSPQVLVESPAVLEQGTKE
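Test system – labelled RRE RNA duplex and labelled Rev peptide · Signal – fluorescein-to-Cy5 FRET, 480 nm excitation · Evaluation – % inhibition of FRET ratio versus controls · Benchmarks – DMSO low control, neomycin B high control · Incubation – 5 min RNA-compound premix plus 15 min binding step, 25 °C · Medium – HEPES pH 7.5 salt buffer with EDTA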
PLK1 PBD inh = Plk1 (human) PBD binding inhibition. 97,000 tested, 0.13% active. P53350. Plk1 PBD phosphopeptide binding, fluorescence polarization. inhibition, %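 (tested at about 20 µM)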; in the data active = inhibition above about 34%, passing the limit was not always enough
LYP act = activators of human LYP (PTPN22) phosphatase. Q9Y2R2. recombinant LYP, DiFMUP fluorescence; 0 = plate median, 100 = signal doubled. activation, % at 2 µM. 96,000 tested, 0.11% active. AID 697;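 active = activation at 2 µM above a set limit, the mean plus 5 SD, cut at about 37% in these data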
hDAT+cocaine = changed human dopamine transporter uptake under cocaine IC80 | LLC-PK1 hDAT cells, [14C]-dopamine uptake with cocaine IC80; actives deviate in either direction | 110,000 tested, 1.3% active | B-score at 10 µM;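 active = Z score or B-score, a plate-position-corrected score, falls beyond the plate's 99.7% confidence bounds, in either direction; inactive = both scores lie inside the 99.7% bounds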;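 note: scored against the spread of the other compound wells on the same plate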
PTPN22 inh 2 = LYP (human) phosphatase inhibition; Q9Y2R2; recombinant LYP catalytic domain, DiFMUP fluorescence; inhibition, % at 2 µM; 96,000 tested, 0.21% active; AID 640;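 active = inhibition at 2 µM at or above a set limit, the screen mean plus 3 SD, cut at about 24% in these data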;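 note: 0% = DMSO with enzyme and 100% = enzyme fully blocked by orthovanadate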
Active calls of the source: *; x = not tested or not shown; ! = not confirmed by another sample; [ ] = remark or other dose.

SMILES	PLK1 inh	HIV Rev-RRE inh	PLK1 PBD inh	LYP act	hDAT+cocaine	PTPN22 inh 2
CCOC(=O)C1CCN(C(=O)CS(=O)Cc2nc(-c3ccc(C)cc3)oc2C)CC1 (stereo not given)	-8	6	-18	-2	0.079	0
Fc1ccc([C@@H]2CCNC[C@H]2COc2ccc3c(c2)OCO3)cc1	x	x	x	x	-3.7*!	x
COc1ccc(C2C(C#N)=C(N)N(c3sc4c(c3C#N)CCCC4)C3=C2C(=O)CC(C)(C)C3)cc1OC (stereo not given)	-9	5	-6	-27	1.9	26*
N#CC(C(=O)NCc1ccccc1)c1nc2ccccc2nc1N1CCCC1 (stereo not given)	-3	62*	10	5	0.35	-6
Cc1sccc1C1C(C#N)=C(N)SC(N)=C1C#N	4	75*	-24	14	x	-14
CC12COC3(C(=O)Nc4cccnc4)CC1CCC32C (stereo not given)	-4	44*	-4	-9	-0.48	9
Cc1cccc2cc3c(N)c(C#N)sc3nc12	-9	35	-21	6	2.1	-8
CCc1ccc(/C=N/NC(=O)c2cc(C3CC3)nc3ccc(Br)cc23)s1	-9	9	13	-3	0.76	-1
CCOC(=O)c1oc2ccc(Br)cc2c1NC(=O)CN1CCN(C)CC1	-9	12	-13	-3	1.4	2
CN(C)CCOc1ncnc2c1oc1ccccc12	-7	-3	13	-6	-0.74	7
C=CCc1c(C)nc(C)nc1N/N=C/c1ccccc1O	-11	41*	-5	-7	-0.32	10
O=C(CCn1c(=O)oc2ccccc21)N1CCCCCC1	-12	5	-5	5	-0.02	-8
CC(OC(=O)c1ccco1)C(=O)NC1CCCCC1 (stereo not given)	-12	6	-6	-30	0.073	28*
Oc1ccc2ccccc2c1C=Nc1ccc(N2CCOCC2)cc1	3	72*[fluorescence artefact?]	-33	-1	-0.86	2
Cc1ccc(C(=O)NCCc2csc(C)n2)cc1	-8	3	-1	8	2.6*	-11
CCc1nc(SCC(=O)N2CCC(C)CC2)c2c(=O)n(C)c(=O)n(C)c2n1	68*	1	2	x	1.4	x
Cc1sc(NC(=O)c2sc3nc4c(C)cccc4cc3c2N)c(C#N)c1C	-15	101*[fluorescence artefact?]	-8	-54	0.73	56*
N#CCCS(=O)(=O)c1nnnn1-c1ccccc1	-7	2	0	4	-1.2	-5
CCOC(=O)CC1C(=O)NCCN1C(=O)c1ccc(F)cc1F (stereo not given)	-5	2	-8	-12	-3.4*	13
CC(=O)NC1CC2CCCC(C1)N2C(=O)Nc1ccccc1 (stereo not given)	-8	3	2	-59	0.16	60*
Clc1ccc(OCc2nnc(SCCN3CCCCC3)n2Cc2ccco2)cc1	x	x	x	x	3.3*	x
Cc1ccc(S(=O)(=O)NCCC(=O)NC2CCCC2)cc1	-4	7	23	-7	x	6
OCC[C@H]1C[C@@H](O)[C@H](O)[C@@]2(CCCCO2)O1	x	x	x	x	-0.34	x
C=CCN1c2ccccc2[C@]23C[C@@H](C(=O)OC)N(C(=O)NCCC)C2=NC(C(=O)OC)=C(C(=O)OC)[C@H]13	x	x	x	x	0.89	x
COc1cc(CNC(=O)c2ccc3c(c2)S(=O)(=O)c2ccccc2C3=O)cc(OC)c1	x	x	x	x	0.22	x
SMILES	PLK1 inh	HIV Rev-RRE inh	PLK1 PBD inh	LYP act	hDAT+cocaine	PTPN22 inh 2
O=[N+]([O-])c1nn(-c2ccc3c(c2)OCCO3)n(O)c1=NCc1ccccc1Cl	-21	6	-21	11	14*	-8
COc1ccc(NC(=O)CSc2nnc(-c3ccccc3C)n2N)cc1	-8	6	17	15	0.044	-19
CCc1cccc(NC(=O)CS(=O)Cc2nc(-c3ccc(C)cc3)oc2C)c1 (stereo not given)	-4	12	1	-3	0.0079	0
C/C=C\C(=O)Nc1cccc(C2=NOC3(C2)C[C@H](C(N)=O)N(C(=O)[C@H]2CCC(=O)N2)C3)c1 (stereo not given in full)	x	x	x	x	-0.03	x
COC(=O)c1ccc(CSc2nnc(Nc3ccccc3OC)s2)o1	-9	8	5	2	3.5*	-6
Cc1[nH]n2c(=O)c3c(nc2c1-c1ccc(Cl)cc1)CCC3	x	x	x	x	-2.7*	x
O=C(CCc1ccccc1)NC(NC(=S)Nc1ccc(Cl)cc1)C(Cl)(Cl)Cl (stereo not given)	-10	-9	20	4	-0.62	-6
CC1CN(Cc2cc(=O)[nH]c(C3CC3)n2)CC(C)O1 (stereo not given)	-9	2	24	0	-6.8*	1
CCC(C)N(C(=O)Cn1nnc2ccccc21)C(C(=O)Nc1ccc(F)cc1)c1cccc(OC)c1 (stereo not given)	1	8	17	-4	0.34	8
Cc1ccc(-n2c(C)cc(/C=c3/sc4nc5ccccc5n4c3=O)c2C)cc1	4	11	-7	-12	-0.048	13
N#Cc1ccc(C(=O)NCC(c2ccco2)N2CCCCC2)cc1 (stereo not given)	1	-5	8	7	2*	-4
Cn1nnc(NCc2cc(Br)ccc2OCc2cccs2)n1	-4	4	1	8	9.8*	-8
O=C(OCC(=O)N1CCN(C(=O)c2ccco2)CC1)c1cn(-c2ccccc2)nc1-c1ccccc1	-11	0	-20	-5	4.4*	8
COCCCNc1oc(COc2ccc(Cl)cc2Cl)nc1C#N	-2	9	-32	-5	2.2*	3
O=C(O)C[C@H]1c2cc(C(F)(F)F)ccc2S(=O)(=O)N1Cc1ccccc1	x	x	x	x	0.34	x
CCc1c(C2(O)CCCCC2)[nH]c2ccc(C#N)cc12	x	x	x	x	-0.24	x
O=C(O)CCCN=CC1=C(O)C(C(=O)c2ccccc2)CCC1=O (stereo not given)	-12	1	-2	23	1.8*	-22
COCCN1CCN(C(=O)c2ccc3c(c2)S(=O)(=O)c2ccccc2C3=O)CC1	x	x	x	x	-0.16	x
CCOC(=O)c1ccc(N2C(=O)C3C(C2=O)C(C(=O)c2ccc(Cl)cc2)N2CCCC32)cc1 (stereo not given)	-11	66*	0	9	x	-9
COc1ccccc1C(=O)N1CCC(C(=O)c2ccc(F)cc2)CC1	6	2	24	-8	-0.62	8
COc1cccc(C2NC(=O)N(CCCC(=O)O)C(C)=C2C(=O)OCc2ccccc2)c1 (stereo not given)	x	x	x	x	0.04	x
COc1cc(NS(C)(=O)=O)c(OC)cc1NC(=O)c1cccc(F)c1	8	5	3	-3	0.011	4
O=C(NC1CC2CCCC(C1)N2Cc1ccco1)NC12CC3CC(CC(C3)C1)C2 (stereo not given)	-4	2	6	2	-7.4*	-4
COC(=O)C1=C(CSc2nc3c(cc2C#N)CN(C)CC3)OC(N)=C(C#N)C1c1ccc(F)cc1 (stereo not given)	5	65*	-21	9	0.031	-8
C[C@H]1CCC[C@@]2(O[C@H](CCO)C[C@@H](O)[C@@H]2O)O1	x	x	x	x	-0.62	x
